Like-named read-outs stand apart in the source and are kept apart here.

The subject of one data set is human cell lines. The conditions noted are these: cited from earlier work.
In a further data set the test system is mammalian hexokinase. The conditions noted are these: cited from earlier work.
Data set [1] concerns the target rTbHK1 (recombinant T. brucei hexokinase 1). The conditions noted are these: read-out: rTbHK1 IC50; initial round of SAR study; cited from earlier work.
Data set [2] has the same target. The experiment in a line: rTbHK1 enzyme inhibition assay. It counts as biochemical, Trypanosoma brucei. The note with it: read-out: TbHK1 IC50; dose-response. The method in brief:
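Recombinant TbHK1 was expressed in and isolated from Escherichia coli or yeast. The purified enzyme was tested in triplicate for percent inhibition at 10 μM test compound. IC50 was taken as the concentration giving 50% inhibition of TbHK1 activity.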

The test system of data set [3] is BSF T. brucei. The conditions noted are these: cited from earlier work.
Data set [4] concerns BSF T. brucei. As to the kind of experiment: Growth inhibition of BSF T. brucei cultures. The conditions noted are these: for EC50: read-out: BSF EC50, dose-response in triplicate, 384-well format. It counts as cell-based, Trypanosoma brucei. In a few lines:
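Bloodstream-form T. brucei cultures were treated in triplicate with test compound at 10 μM, with DMSO vehicle as negative control and a reference inhibitor as positive control on each plate. Percent growth inhibition was calculated against DMSO-treated parasites on the same plate. Compounds giving >50% inhibition at 10 μM went to triplicate dose-response curves, and the EC50 was fitted as the concentration killing 50% of parasites.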

On to `CC(C)(C)c1ccc(C(=O)Nc2cc(Cl)c(Br)cc2C(=O)O)cc1` [Compound 2], for which, in the data set with human cell lines, the “Toxicity toward human cell lines” value is recorded as “no appreciable toxicity”. Also, in the data set on mammalian hexokinase, the “Impact on a mammalian hexokinase” value was “no impact”. Besides, the IC50 in data set [1] was 980 ± 70 nM; in data set [2], 980 ± 67 nM. Further, in the data set with BSF T. brucei [3], the “Trypanocidal activity against whole-cell BSF parasites (result in words)” value was “not an effective trypanocide”. For the same compound, the “%BSF Growth Inhibition (10 μM)” value in the data set on BSF T. brucei [4] (10 μM, triplicate, vs DMSO controls) is given as 6.9 ± 3.0%. The EC50 with BSF T. brucei [4] is greater than 10000 nM.
For the compound `N=C(N)c1ccc(OCCCCCOc2ccc(C(=N)N)cc2)cc1` [pentamadine], the concentration for a half-maximal effect (EC50) with BSF T. brucei [4] was 3 ± 1 nM.

The values are drawn from PMC5576345 (Chemical communications (Cambridge, England), 2017).
